Bioassay records: PubChem, several laboratories
ABCB1 inh: inhibitors of human ABCB1 transporter, ABCG2 counter-screen; CCRF-Adr cells, JC-1 efflux, flow cytometry; inhibition, % at 6.6 µM; 0.067% of 190,000 active; in the data active = inhibition above about 40%;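 note: 0% = vehicle and 100% = reference inhibitor; higher value means more JC-1 retained so stronger ABCB1 efflux block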
Target sequence (P08183 whole entry, looked up): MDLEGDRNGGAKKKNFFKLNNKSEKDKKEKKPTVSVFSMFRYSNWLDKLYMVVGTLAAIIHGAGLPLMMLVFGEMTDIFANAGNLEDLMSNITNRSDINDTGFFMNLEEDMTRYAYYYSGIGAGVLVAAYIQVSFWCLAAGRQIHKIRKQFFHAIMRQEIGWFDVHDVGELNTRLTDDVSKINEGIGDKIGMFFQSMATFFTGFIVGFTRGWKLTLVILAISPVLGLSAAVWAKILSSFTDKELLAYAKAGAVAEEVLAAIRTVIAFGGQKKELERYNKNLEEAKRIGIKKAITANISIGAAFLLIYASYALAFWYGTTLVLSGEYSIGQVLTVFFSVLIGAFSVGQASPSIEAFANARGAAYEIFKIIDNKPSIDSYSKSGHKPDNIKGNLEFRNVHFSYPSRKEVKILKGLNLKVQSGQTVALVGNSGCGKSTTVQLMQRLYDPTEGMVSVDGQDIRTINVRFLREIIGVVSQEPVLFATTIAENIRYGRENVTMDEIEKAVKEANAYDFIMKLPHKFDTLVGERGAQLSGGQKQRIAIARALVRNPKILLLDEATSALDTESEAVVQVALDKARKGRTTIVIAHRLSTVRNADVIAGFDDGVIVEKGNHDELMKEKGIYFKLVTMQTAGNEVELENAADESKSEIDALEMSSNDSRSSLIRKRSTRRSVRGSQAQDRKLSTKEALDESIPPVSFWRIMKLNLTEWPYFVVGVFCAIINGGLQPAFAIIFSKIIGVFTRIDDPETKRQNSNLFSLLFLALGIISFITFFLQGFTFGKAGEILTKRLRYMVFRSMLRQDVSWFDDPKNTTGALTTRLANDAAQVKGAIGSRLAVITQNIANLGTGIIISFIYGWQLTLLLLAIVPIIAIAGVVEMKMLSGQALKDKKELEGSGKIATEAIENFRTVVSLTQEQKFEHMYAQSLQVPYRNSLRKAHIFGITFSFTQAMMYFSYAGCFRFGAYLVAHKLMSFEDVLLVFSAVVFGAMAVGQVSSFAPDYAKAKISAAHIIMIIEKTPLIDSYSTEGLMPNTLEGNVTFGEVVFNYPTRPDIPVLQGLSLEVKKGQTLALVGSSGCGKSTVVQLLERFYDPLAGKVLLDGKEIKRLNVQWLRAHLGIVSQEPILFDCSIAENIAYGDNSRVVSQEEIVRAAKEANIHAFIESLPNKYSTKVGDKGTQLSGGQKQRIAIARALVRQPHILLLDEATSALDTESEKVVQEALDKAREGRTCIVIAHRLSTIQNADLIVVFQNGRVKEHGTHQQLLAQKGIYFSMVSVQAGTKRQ
ABCG2 inh: human ABCG2 inhibition, ABCB1 as counter-screen. inhibition, % at 6.6 µM. 0.1% of 190,000 active. IgMXP3 cells, JC-1 efflux, flow cytometry. Q9UNQ0;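 active = inhibition above 80%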;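 note: 0% = DMSO and 100% = nicardipine control wells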
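Assay system – ABCG2 IgMXP3 and barcoded ABCB1 CCRF-Adr cell mix · Input – 3 million cells/mL in well · Reagent – JC-1 fluorescent substrate · Compound – single test compound dose, 6.6 µM final · Timing – 10 min exposure at 25 °C with rotation, no wash · Detection – flow cytometry of retained JC-1 fluorescence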
Avidin fluor: compound fluoresces at 488/530 nm on avidin beads; compound fluorescence 488/530 nm, flow cytometry; active compounds read high; fluorescence (KMESF) at 10 µM; 0.38% of 220,000 active; AID 1775; in the data active = fluorescence above about 47
PKD1 inh: blocks activity of human protein kinase D1 | 0.056% of 200,000 active | PKD1 kinase fluorescence polarization assay | AID 797 | inhibition, % (test concentration not listed) | Q15139
L major viab: reduces viability of Leishmania major promastigotes; resazurin fluorescence viability; inhibition, % at 10 µM; 9% of 200,000 active;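 note: promastigotes grown with compound for 44 hours at 28 °C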
GSH fluor: compound fluoresces at 488/530 nm on GSH beads; GSH beads flow cytometry, compound fluorescence 488/530 nm; active compounds read high; fluorescence (KMESF) at 10 µM; 0.25% of 190,000 active; AID 1776; in the data active = fluorescence above about 89;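 note: glutathione beads carrying GST-tagged Bcl family fusion proteins plus one bare bead set; values are compound well signal with DMSO vehicle wells as background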
Active calls of the source: *; . = no result shown. Only a selection was taken, and hits are over-represented in it overall. Cut-off read from the data, not from the text of the source, unless noted: active = inhibition above about 50%; inactive = the rest.

SMILES	ABCB1 inh	ABCG2 inh	Avidin fluor	PKD1 inh	L major viab	GSH fluor
CC(C)(C)N(NC(=O)OCc1ccccc1)C(=O)c1ccccc1Cl	0.3	5.0	13	-13.5	23.0	15
O=C(Nc1cccc(F)c1)N(Cc1ccc(Cl)cc1)CC(O)C(F)(F)F (centres undefined)	0.6	5.4	12	-8.0	100.6*	27
O=C(COC(=O)c1cncc(Br)c1)NCc1ccc(Cl)cc1	.	.	7	.	.	.
CSc1nc(NCc2ccco2)c2ccccc2n1	0.4	1.6	6	-11.9	69.9*	30
O=C1NC(c2ccccc2)=C(c2ccc3ccccc3n2)C(c2ccccc2)N1 (centres undefined)	2.5	13.2	5	-5.5	85.4*	24
CCN1CCN(CCNC(=O)c2ccc(/C=C3/Sc4ccccc4N(Cc4cccc(Cl)c4)C3=O)cc2)CC1	0.8	-0.6	4	2.8	100.5*	19
CCOC(=O)CC(=O)CSc1nc2ccccc2c(=O)n1-c1ccc(C(=O)NCCOC)cc1	0.3	1.3	20	-2.2	-8.4	22
CN(C)c1nc(N/N=C\c2ccc(Cl)c([N+](=O)[O-])c2)nc(Nc2ccc(F)cc2)n1	.	.	.	4.2	97.4*	.
CCCN1CCC(=O)N([C@H](CSc2ccc(Br)cc2)Cc2ccccc2)CC1	.	.	8	.	.	.
O=C(COc1cc(F)ccc1[N+](=O)[O-])NCCCc1ccccc1	1.0	10.6	5	5.0	0.1	16
N#CC(C#N)=c1ccc2c(c1)NC1(CCCCC1)N=2	-8.0	-2.2	13	-3.3	99.7*	11
CC(C)c1ccccc1-n1c(SCc2cc(=O)oc3ccc4ccccc4c23)nnc1-c1cccnc1	10.5	4.1	23	-11.2	54.3*	9
[O-]c1c[n+](-c2ccc(-[n+]3cc([O-])on3)cc2)no1	-0.2	0.0	10	0.1	4.0	19
Cc1ccc(CN2CCN(Cc3nc(C(C)C)cs3)CC2CCO)cc1 (centres undefined)	0.0	0.0	1	-8.6	74.2*	12
O=C(N/N=C/c1ccccc1O)c1cccc(C(F)(F)F)c1	1.9	27.0	14	7.4	97.7*	13
O=C(NCCc1nc2ccccc2[nH]1)c1cc([N+](=O)[O-])cc([N+](=O)[O-])c1	0.8	31.0	10	-3.9	98.3*	9
CCCCOc1ccc(C(=O)N/N=C/c2ccc(OCCN3CCCCC3)c(OC)c2)cc1	0.8	6.6	17	-6.3	100.2*	12
COc1cc(CN2CCN(c3cc(C)ccc3C)CC2)cc([N+](=O)[O-])c1O	.	.	.	-8.3	7.1	.
OCC1CCCN(C2CCN(Cc3nc(Cc4cccc(C(F)(F)F)c4)no3)CC2)C1 (centres undefined)	0.5	1.1	10	9.4	88.8*	8
CCOC(=O)Cn1nc(C)c(NC(=O)c2ccc(Cl)c([N+](=O)[O-])c2)c1C	0.1	7.1	12	-5.7	12.5	10
COC(=O)c1ccccc1OCCN1CCCCCC1	0.3	2.5	9	-7.8	5.2	15
COc1ccc(-c2nnc(SCC(=O)Oc3ccc(C)cc3)o2)cc1	0.8	0.9	23	-1.2	-2.0	19
COc1ccc(/C=C2/CCc3ccccc3C2=O)cc1CN1CCOCC1	2.8	-0.7	2	6.1	82.4*	8
COc1cccc(/C=N/Nc2ncnc3c2[nH]c2ccc(C)cc23)c1OC	.	.	7	.	.	.
CCCCCCn1nc(C(=O)Nc2nc3c(s2)CCCC3)c2ccccc2c1=O	2.5	30.4	10	14.2	50.4*	19
SMILES	ABCB1 inh	ABCG2 inh	Avidin fluor	PKD1 inh	L major viab	GSH fluor
Oc1ccc(N2CCN(C(=S)NCCc3ccccc3)CC2)cc1	0.9	19.2	7	-11.6	98.4*	16
CN(C)NC(=S)NC1CCS(=O)(=O)C1 (centres undefined)	.	.	8	.	.	.
Cc1cc(C)c(NC(N)=S)c(C)c1	.	.	6	.	.	.
CCN(CC)CCn1c(=N)n(CC(O)c2ccc(OC)c(OC)c2)c2ccccc21 (centres undefined)	0.2	1.3	11	-1.6	-4.7	14
Cc1nc2ccccc2c(=O)n1NC(=O)c1cccc([N+](=O)[O-])c1	1.6	6.7	8	-4.9	-2.6	13
CC1CCc2sc(NC(=O)C3CC(Cl)=CCC3C(=O)O)c(C#N)c2C1 (centres undefined)	-0.1	0.6	11	3.4	-6.8	21
CCOC(=O)c1ccc(NC(=S)N(CCCN2CCCCC2)Cc2ccco2)cc1	0.1	0.6	9	7.1	92.9*	12
COc1ccc(NC(=O)Cc2ccccc2F)cn1	0.1	1.6	11	-5.4	-0.4	19
COc1cccc2c1OCC([C@@H]1C[C@H]3CN(Cc4cccc(Cl)c4)C(=O)[C@]34CCCN14)=C2	-0.2	-0.6	11	-1.3	59.1*	8
O=[N+]([O-])c1ccc(Nc2nc(N/N=C\c3ccc4c(c3)OCO4)nc(N3CCCCC3)n2)cc1	-0.8	-3.6	28	3.6	99.8*	24
O=C(NNC(=S)NC1CCCCC1)c1ccccc1O	0.0	8.8	12	1.8	23.4	11
COC(=O)c1ccc(CN2CCN(CCc3ccccc3)C(CCO)C2)cc1 (centres undefined)	0.3	0.1	10	-9.5	91.3*	19
OC(CSc1c(Cl)cccc1Cl)CN1CCN(c2ccccc2F)CC1 (centres undefined)	0.8	1.5	12	-4.5	17.0	31
Cc1ccc(S(=O)(=O)N2CCN(c3nccnc3C#N)CC2)cc1	.	.	7	.	.	.
COCCNC(=O)c1ccccc1NC(=O)CSc1ccc(C)cc1	1.3	6.5	7	4.1	-1.5	13
Oc1ccc(Br)cc1/C=N/N1CCN(Cc2ccccc2)CC1	0.7	2.8	10	-9.5	3.8	38
Cc1ccc(S(=O)(=O)NC2(C(F)(F)F)C(=O)Nc3c2c(=O)[nH]c(=O)n3-c2ccccc2)cc1 (centres undefined)	1.3	1.9	88*	-11.6	72.4*	5
COc1ccc(NC(C)=O)cc1NC(=O)c1ccc2ccccc2c1	-1.8	13.7	8	-2.7	5.6	13
CCN1C/C(=C/c2ccc(OC)c(O)c2)C(=O)/C(=C/c2ccc(OC)c(O)c2)C1	0.8	2.1	17	-1.7	100.4*	25
COc1ccccc1NC(=O)C(=O)N/N=C/c1ccc([N+](=O)[O-])s1	0.4	2.8	7	-4.7	100.5*	9
CN(Cc1cn(C)nc1-c1cccc(Cl)c1)Cc1nccn1C	.	.	6	.	.	.
